ChEMBL document CHEMBL4431364, “Discovery and synthetic optimization of a novel scaffold for hydrophobic tunnel-targeted autotaxin inhibition” (Bioorg Med Chem, 2016)
Active and inactive are the calls of the source. No cut-off for these calls is given here.

How the values were obtained:
Autotaxin [1] = target: T1, Autotaxin (Homo sapiens, UniProt Q13822); test: Inhibition of C-terminal FLAG tagged human recombinant ATX expressed in insect sf9 cells using FS-3 as substrate measured every 2 mins for 60 mins by FRET assay
In short: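 Dose response over 0.03 to 30 μM compound, 10 nM human FLAG-fusion ATX, 1 μM FS-3 in pH 8.0 Tris/BSA assay buffer. Fluorescence at 485/520 nm every 2 min for 60 min at 37 °C, normalized to no-ATX and no-compound controls. IC50 by non-linear regression. Triplicate.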

Autotaxin [2] = target: T1, Autotaxin; test: Inhibition of C-terminal FLAG tagged human recombinant ATX expressed in insect sf9 cells at 10 uM using FS-3 as substrate measured every 2 mins for 60 mins by FRET assay
In short: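 10 μM compound with 10 nM human FLAG-fusion ATX in pH 8.0 Tris buffer (30 μM BSA, 1 mM CaCl2, 1 mM MgCl2, 5 mM KCl, 140 mM NaCl) and 1 μM FS-3. Fluorescence at ex 485/em 520 nm read every 2 min for 60 min at 37 °C. Normalized to no-ATX (0%) and ATX without compound (100%). Triplicate.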

Autotaxin [3] = target: T1, Autotaxin; test: Inhibition of C-terminal FLAG tagged human recombinant ATX expressed in insect sf9 cells at 10 uM using pNP-TMP as substrate measured every 2 mins for 60 mins by absorbance
Autotaxin [4] = target: T1, Autotaxin; test: Inhibition of C-terminal FLAG tagged human recombinant ATX expressed in insect sf9 cells using pNP-TMP as substrate measured every 2 mins for 60 mins by absorbance
In short: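 Dose response 0.03 to 30 μM compound against 10 nM human FLAG-fusion ATX with 1 mM pNP-TMP in pH 8.0 Tris/BSA buffer. A405 every 2 min for 60 min at 37 °C, normalized to no-enzyme and uninhibited controls. IC50 by non-linear regression. Triplicate.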

[5] = target: Lysophosphatidic acid receptor 4 (Homo sapiens) (UniProt Q99677); test: Agonist activity at LPA receptor 4 (unknown origin) assessed as calcium mobilization after 30 mins by fluorescence analysis; format: functional
[6] = target: T2, Glycerophosphocholine cholinephosphodiesterase ENPP6 (Homo sapiens) (UniProt Q6UWR7); test: Inhibition of C-terminal FLAG tagged human recombinant NPP6 expressed in insect sf9 cells assessed as remaining enzyme activity response at 10 uM using pNPPC as substrate measured every 2 mins for 1 hr by […]
T2 sequence (whole entry): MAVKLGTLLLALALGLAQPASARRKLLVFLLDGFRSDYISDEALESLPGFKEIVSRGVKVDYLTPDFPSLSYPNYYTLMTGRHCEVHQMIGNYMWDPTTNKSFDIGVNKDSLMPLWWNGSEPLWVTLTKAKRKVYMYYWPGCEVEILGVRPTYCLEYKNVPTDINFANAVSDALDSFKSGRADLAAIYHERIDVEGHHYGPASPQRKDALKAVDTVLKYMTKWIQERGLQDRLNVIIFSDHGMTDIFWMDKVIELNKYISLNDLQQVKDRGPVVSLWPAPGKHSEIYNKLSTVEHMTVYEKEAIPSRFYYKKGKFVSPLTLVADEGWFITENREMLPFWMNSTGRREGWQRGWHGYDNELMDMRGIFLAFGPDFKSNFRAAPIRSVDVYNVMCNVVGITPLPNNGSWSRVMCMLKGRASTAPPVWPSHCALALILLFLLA
In short: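 Final 10 nM human FLAG-fusion NPP6, 10 μM compound, 10 μM pNPPC in 500 mM NaCl, 100 mM Tris-HCl, 0.05% Triton X-100, pH 9. A405 at 37 °C every 2 min for 1 h. Background absorbance subtracted. Mean percent response relative to enzyme-only control (no-enzyme = 0%). Triplicate.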

[7] = target: T3, Ectonucleotide pyrophosphatase/phosphodiesterase family member 7 (Homo sapiens) (UniProt Q6UWV6); test: Inhibition of C-terminal FLAG tagged human recombinant NPP7 expressed in insect sf9 cells assessed as remaining enzyme activity response at 10 uM using pNPPC as substrate measured every 2 mins for 1 hr by […]
T3 sequence (whole entry): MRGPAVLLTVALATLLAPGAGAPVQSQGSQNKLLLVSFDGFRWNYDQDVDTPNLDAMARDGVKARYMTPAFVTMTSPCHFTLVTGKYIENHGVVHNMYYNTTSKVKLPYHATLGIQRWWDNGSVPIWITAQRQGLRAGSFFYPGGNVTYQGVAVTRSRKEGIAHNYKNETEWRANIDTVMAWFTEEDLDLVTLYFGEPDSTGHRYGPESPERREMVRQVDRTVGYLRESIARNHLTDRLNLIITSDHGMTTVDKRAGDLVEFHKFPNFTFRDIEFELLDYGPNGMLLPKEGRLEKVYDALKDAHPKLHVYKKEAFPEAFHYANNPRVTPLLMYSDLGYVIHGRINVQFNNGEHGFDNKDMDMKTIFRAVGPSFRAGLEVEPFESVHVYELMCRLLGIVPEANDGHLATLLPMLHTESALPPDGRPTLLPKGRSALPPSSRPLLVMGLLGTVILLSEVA
In short: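 Human FLAG-fusion NPP7 (10 nM final) with 10 μM compound and 10 μM pNPPC in 50 mM Tris-HCl, 150 mM NaCl, 10 mM taurocholate, pH 8. Absorbance at 405 nm, 37 °C, every 2 min for an hour. Background subtracted. Mean percent of enzyme-only response (no-enzyme = 0%). Triplicate.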

[8] = target: Lysophosphatidic acid receptor 1 (Homo sapiens) (UniProt Q92633); test: Agonist activity at LPA receptor 1 (unknown origin) assessed as calcium mobilization after 30 mins by fluorescence analysis; format: functional
[9] = target: Lysophosphatidic acid receptor 2 (Mus musculus) (UniProt Q9JL06); test: Agonist activity at LPA receptor 2 in double knockout MEF assessed as calcium mobilization after 30 mins by fluorescence analysis; format: functional, cell-based
[10] = target: T4, Lysophosphatidic acid receptor 3 (Homo sapiens) (UniProt Q9UBY5); test: Agonist activity at LPA receptor 3 (unknown origin) assessed as calcium mobilization after 30 mins by fluorescence analysis; format: functional
T4 sequence (whole entry): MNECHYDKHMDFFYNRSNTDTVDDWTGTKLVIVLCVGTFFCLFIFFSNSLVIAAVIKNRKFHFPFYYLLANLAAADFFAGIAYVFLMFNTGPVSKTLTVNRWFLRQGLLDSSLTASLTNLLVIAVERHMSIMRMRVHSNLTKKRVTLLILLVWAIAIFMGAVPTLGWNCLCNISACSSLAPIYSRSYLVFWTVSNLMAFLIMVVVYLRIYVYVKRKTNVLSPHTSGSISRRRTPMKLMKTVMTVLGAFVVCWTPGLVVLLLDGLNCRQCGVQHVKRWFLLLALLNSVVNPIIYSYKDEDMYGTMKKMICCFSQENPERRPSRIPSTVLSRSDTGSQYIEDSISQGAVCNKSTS

[11] = target: Lysophosphatidic acid receptor 5 (Homo sapiens) (UniProt Q9H1C0); test: Agonist activity at LPA receptor 5 (unknown origin) assessed as calcium mobilization after 30 mins by fluorescence analysis; format: functional
[12] = target: Lysophosphatidic acid receptor 1 (Homo sapiens) (UniProt Q92633); test: Antagonist activity at LPA receptor 1 (unknown origin) assessed as inhibition of LPA induced calcium mobilization at 0.01 to 10 uM after 30 mins by fluorescence analysis; format: functional
[13] = target: Lysophosphatidic acid receptor 2 (Mus musculus) (UniProt Q9JL06); test: Antagonist activity at LPA receptor 2 in double knockout MEF assessed as inhibition of LPA induced calcium mobilization at 0.01 to 10 uM after 30 mins by fluorescence analysis; format: functional, cell-based
[14] = target: T4, Lysophosphatidic acid receptor 3 (Homo sapiens); test: Antagonist activity at LPA receptor 3 (unknown origin) assessed as inhibition of LPA induced calcium mobilization at 0.01 to 10 uM after 30 mins by fluorescence analysis; format: functional
[15] = target: Lysophosphatidic acid receptor 4 (Homo sapiens) (UniProt Q99677); test: Antagonist activity at LPA receptor 4 (unknown origin) assessed as inhibition of LPA induced calcium mobilization at 0.01 to 10 uM after 30 mins by fluorescence analysis; format: functional
[16] = target: Lysophosphatidic acid receptor 5 (Homo sapiens) (UniProt Q9H1C0); test: Antagonist activity at LPA receptor 5 (unknown origin) assessed as inhibition of LPA induced calcium mobilization at 0.01 to 10 uM after 30 mins by fluorescence analysis; format: functional
[17] = target: Lysophosphatidic acid receptor 2 (Mus musculus) (UniProt Q9JL06); test: Potentiation of LPA induced activity at LPA receptor 2 in double knockout MEF assessed as calcium mobilization at 0.01 to 10 uM after 30 mins in presence of BSA by Fura-2AM based fluorescence analysis; format: functional, cell-based
Autotaxin [18] = target: T1, Autotaxin; test: Potency index, ratio of IC50 for GRI392104 to IC50 for test compound for inhibition of C-terminal FLAG tagged human recombinant ATX expressed in insect sf9 cells using FS-3 as substrate measured every 2 mins for 60 mins by FRET assay

Sequence of Lysophosphatidic acid receptor 2 (Mus musculus) (Q9JL06 whole entry): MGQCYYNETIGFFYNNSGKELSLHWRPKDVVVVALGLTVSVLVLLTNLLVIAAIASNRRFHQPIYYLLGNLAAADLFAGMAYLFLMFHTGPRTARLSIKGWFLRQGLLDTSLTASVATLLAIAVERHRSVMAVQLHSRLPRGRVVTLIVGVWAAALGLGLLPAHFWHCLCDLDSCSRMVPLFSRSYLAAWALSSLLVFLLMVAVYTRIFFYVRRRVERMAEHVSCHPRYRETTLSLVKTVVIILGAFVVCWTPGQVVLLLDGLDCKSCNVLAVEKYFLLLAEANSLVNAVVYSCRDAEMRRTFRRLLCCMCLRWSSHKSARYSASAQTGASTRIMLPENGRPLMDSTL
Sequence of Lysophosphatidic acid receptor 5 (Homo sapiens) (Q9H1C0 whole entry): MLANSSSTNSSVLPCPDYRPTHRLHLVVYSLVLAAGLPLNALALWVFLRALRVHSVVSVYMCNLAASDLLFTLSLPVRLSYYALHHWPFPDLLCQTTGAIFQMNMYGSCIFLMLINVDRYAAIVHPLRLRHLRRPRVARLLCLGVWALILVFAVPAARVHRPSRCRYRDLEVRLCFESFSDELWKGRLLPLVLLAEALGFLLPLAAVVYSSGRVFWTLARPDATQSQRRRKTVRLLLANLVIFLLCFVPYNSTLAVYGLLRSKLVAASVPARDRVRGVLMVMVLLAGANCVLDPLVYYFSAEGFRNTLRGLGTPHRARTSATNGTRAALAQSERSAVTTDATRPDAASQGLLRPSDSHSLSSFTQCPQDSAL
Sequence of Lysophosphatidic acid receptor 1 (Homo sapiens) (Q92633 whole entry): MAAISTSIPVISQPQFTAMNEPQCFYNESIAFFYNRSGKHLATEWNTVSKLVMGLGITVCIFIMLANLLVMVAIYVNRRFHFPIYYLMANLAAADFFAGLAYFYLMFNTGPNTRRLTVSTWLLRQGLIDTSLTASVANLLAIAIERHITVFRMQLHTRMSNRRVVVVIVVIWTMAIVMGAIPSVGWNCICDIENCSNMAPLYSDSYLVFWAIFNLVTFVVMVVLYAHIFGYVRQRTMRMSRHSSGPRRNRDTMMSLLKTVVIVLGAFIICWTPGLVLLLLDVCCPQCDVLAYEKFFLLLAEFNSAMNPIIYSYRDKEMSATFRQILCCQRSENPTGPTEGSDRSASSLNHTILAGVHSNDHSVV
Sequence of Lysophosphatidic acid receptor 4 (Homo sapiens) (Q99677 whole entry): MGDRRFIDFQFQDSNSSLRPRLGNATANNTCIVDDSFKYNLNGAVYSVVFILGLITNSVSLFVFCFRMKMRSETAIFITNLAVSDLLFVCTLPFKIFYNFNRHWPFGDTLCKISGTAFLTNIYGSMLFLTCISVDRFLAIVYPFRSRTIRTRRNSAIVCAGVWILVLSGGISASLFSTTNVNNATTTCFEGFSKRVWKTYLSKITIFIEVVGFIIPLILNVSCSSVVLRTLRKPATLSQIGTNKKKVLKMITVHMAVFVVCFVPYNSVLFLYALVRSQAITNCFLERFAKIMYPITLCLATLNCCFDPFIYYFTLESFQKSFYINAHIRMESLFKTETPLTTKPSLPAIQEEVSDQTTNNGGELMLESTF

Compound | IC50 (Autotaxin [1]) [nM] | inhibition (Autotaxin [2]) [%] | inhibition (Autotaxin [3]) [%] | IC50 (Autotaxin [4]) [µM] | Activity [6] [%] | Activity [7] [%] | also measured
O=C(COc1cc(Cl)cc(Cl)c1)N1CCN(c2cccc([N+](=O)[O-])c2)CC1 | 670 | 84.3 | 52.1 | 8.9 | 89.8 | 102 | Activity [5]: inactive; Activity [8]: inactive; Activity [9]: inactive; Activity [10]: inactive; Activity [11]: inactive; inhibition [12]: inactive; inhibition [13]: inactive; inhibition [14]: inactive; inhibition [15]: inactive; inhibition [16]: inactive; Activity [17]: Active; Ratio IC50 (Autotaxin [18]): 6
O=C(COc1ccc(C(F)(F)F)cc1)N1CCN(c2ccccc2[N+](=O)[O-])CC1 | 4700 | 72.6 | 44.7 | 11.3 |  |  | 
O=C(O)c1ccccc1N1CCN(C(=O)COc2ccc(C(F)(F)F)cc2)CC1 | 1800 | 89.1 | 43.7 |  | 97.6 | 90.5 | 
O=C(CCCOc1ccc(Cl)cc1Cl)N1CCN(c2ccc([N+](=O)[O-])cc2)CC1 | 4000 | 65.5 | 27.7 |  | 92.2 | 86.3 | 
O=C(COc1ccc(Cl)cc1)N1CCN(c2ccc([N+](=O)[O-])cc2)CC1 | 2200 | 76 | 19.9 |  | 94 | 114 | 
O=C(COc1cc(Cl)cc(Cl)c1)N1CCN(c2ccccc2[N+](=O)[O-])CC1 | 3000 | 77.7 | 46.8 | 11.4 | 93.4 | 99 | 
O=C(COc1ccc(C(F)(F)F)cc1)N1CCN(c2cccc([N+](=O)[O-])c2)CC1 | 4200 | 60.4 | 30.3 |  |  |  | 
O=C(COc1cc(Cl)cc(Cl)c1)N1CCN(c2ccc([N+](=O)[O-])cc2)CC1 | 2300 | 63 | 20.4 |  | 95.8 | 93.1 | 

Further lines, with some results ahead:

IC50 (Autotaxin [1]) [nM] | inhibition (Autotaxin [2]) [%] | inhibition (Autotaxin [3]) [%] | IC50 (Autotaxin [4]) [µM] | Activity [6] [%] | Activity [7] [%] | Compound | also measured
3700 | 51.8 |  |  | 92.2 | 103 | O=C(COc1ccc(Cl)cc1Cl)N1CCN(c2ccc([N+](=O)[O-])cc2)CC1 | 
3400 | 73.2 | 7.3 |  | 89.8 | 89.5 | O=C(COc1ccc(Cl)cc1Cl)N1CCN(c2cccc([N+](=O)[O-])c2)CC1 | 
7300 | 54.6 | 56.2 | 5.2 |  |  | O=C(O)c1cccc(N2CCN(C(=O)COc3cc(Cl)cc(Cl)c3)CC2)c1 | 
2100 | 76.1 | 29.5 |  | 95.2 | 103 | O=C(O)c1cccc(N2CCN(C(=O)COc3ccc(Cl)cc3Cl)CC2)c1 | 
2200 | 67.1 | 37.9 |  | 89.2 | 87.3 | O=C(O)c1cccc(N2CCN(C(=O)COc3cccc(C(F)(F)F)c3)CC2)c1 | 
3700 | 79.8 | 56.6 | 6.2 | 93.4 | 89.2 | O=C(O)c1cccc(N2CCN(C(=O)COc3ccc(Cl)cc3)CC2)c1 | 
2600 | 80 | 37.1 |  | 96.4 | 84.3 | O=C(O)c1cccc(N2CCN(C(=O)COc3cccc(Cl)c3)CC2)c1 | 
2200 | 59.8 | 23.4 |  | 91 | 90.2 | O=C(O)c1ccccc1N1CCN(C(=O)COc2cc(Cl)cc(Cl)c2)CC1 | 
